Assay results reported in ChEMBL document CHEMBL3352008, “Dualsteric muscarinic antagonists--orthosteric binding pose controls allosteric subtype selectivity” (J Med Chem, 2014).
Residue numbers refer to the chain shown, from its start. The source made the active and inactive calls. The rule behind the calls is not given here.

Tests used:
Assay type in all cases: cell-based
[1] = target: Muscarinic acetylcholine receptor M2 (Homo sapiens, UniProt P08172, Y104A); assay: (§1) Displacement of [3H]-NMS from human muscarinic M2 Y104A mutant expressed in Flp-In-CHO cells by liquid scintillation counting
Procedure, shortened: (§2)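 Bound separated either by rapid filtration or, in some cases, by centrifugation at 21000g, 15 °C, 20 min. Pellet washed once, resuspended, counted by liquid scintillation. Triplicate determinations.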

[2] = target: T1, Muscarinic acetylcholine receptor M2 (Homo sapiens, UniProt P08172); assay: (§3) Displacement of [3H]-NMS from wild-type human muscarinic M2 receptor expressed in Flp-In-CHO cells by liquid scintillation counting
T1 sequence (P08172 whole entry): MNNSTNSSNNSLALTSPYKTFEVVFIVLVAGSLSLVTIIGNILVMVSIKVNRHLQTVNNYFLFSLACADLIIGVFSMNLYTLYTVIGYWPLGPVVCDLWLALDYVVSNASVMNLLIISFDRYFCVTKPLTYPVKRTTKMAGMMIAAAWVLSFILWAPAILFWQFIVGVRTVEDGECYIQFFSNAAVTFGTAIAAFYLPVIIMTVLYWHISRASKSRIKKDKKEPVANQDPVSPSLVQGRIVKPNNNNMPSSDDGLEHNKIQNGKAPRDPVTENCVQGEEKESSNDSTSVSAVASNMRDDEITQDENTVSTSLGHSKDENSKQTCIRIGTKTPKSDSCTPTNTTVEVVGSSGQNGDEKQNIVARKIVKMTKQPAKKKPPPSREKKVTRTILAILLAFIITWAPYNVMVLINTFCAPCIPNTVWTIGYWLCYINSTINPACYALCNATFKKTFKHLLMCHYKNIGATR
Procedure, shortened: (§4)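 Separated by rapid filtration, counted by liquid scintillation. Means ± SEM of 3−4 independent experiments in triplicate; unpaired two-tailed t test versus wild type.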

[3] = target: Muscarinic acetylcholine receptor M2 (Homo sapiens, UniProt P08172, T423H/Y177Q); assay: (§5) Displacement of [3H]-NMS from human muscarinic M2 Y177Q/T423H mutant expressed in Flp-In-CHO cells by liquid scintillation counting; procedure, shortened: as §4
[4] = target: Muscarinic acetylcholine receptor M2 (Homo sapiens, UniProt P08172, Y177Q); assay: (§6) Displacement of [3H]-NMS from human muscarinic M2 Y177Q mutant expressed in Flp-In-CHO cells by liquid scintillation counting; procedure, shortened: as §4
[5] = target: Muscarinic acetylcholine receptor M2 (Homo sapiens, UniProt P08172, W422A); assay: Displacement of [3H]-NMS from human muscarinic M2 W422A mutant expressed in Flp-In-CHO cells by liquid scintillation counting; procedure, shortened: as §4
[6] = target: T2, Muscarinic acetylcholine receptor M5 (Homo sapiens, UniProt P08912); assay: (§7) Displacement of [3H]-NMS from wild-type human muscarinic M5 receptor expressed in CHO-K1 cells by liquid scintillation counting; procedure, shortened: as §4
T2 sequence (P08912 whole entry): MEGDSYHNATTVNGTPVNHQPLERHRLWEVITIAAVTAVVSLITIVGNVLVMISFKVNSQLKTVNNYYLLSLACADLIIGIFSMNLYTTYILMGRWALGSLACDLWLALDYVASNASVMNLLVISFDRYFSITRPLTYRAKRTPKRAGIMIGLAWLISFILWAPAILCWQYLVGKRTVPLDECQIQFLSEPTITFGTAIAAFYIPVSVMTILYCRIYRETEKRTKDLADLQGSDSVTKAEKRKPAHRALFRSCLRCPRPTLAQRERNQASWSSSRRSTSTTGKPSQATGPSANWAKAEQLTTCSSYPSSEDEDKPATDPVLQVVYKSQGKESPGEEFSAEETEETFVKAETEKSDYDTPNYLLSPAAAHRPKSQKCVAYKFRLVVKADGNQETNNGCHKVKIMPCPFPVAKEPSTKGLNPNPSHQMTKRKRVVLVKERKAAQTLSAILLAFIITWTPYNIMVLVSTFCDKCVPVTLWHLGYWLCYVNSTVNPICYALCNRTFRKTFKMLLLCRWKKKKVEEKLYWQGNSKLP

[7] = system: T3, Muscarinic acetylcholine receptor M2 (Homo sapiens), P08172 [Y104A]; assay: as §1; procedure, shortened: as §2
T3 sequence (whole entry): T1 sequence (P08172 whole entry) with Y104A

[8] = target: T4, Muscarinic acetylcholine receptor M2 (Homo sapiens) (UniProt P08172); assay: as §3; procedure, shortened: as §4
T4 sequence (whole entry): T1 sequence (P08172 whole entry)

[9] = system: T5, Muscarinic acetylcholine receptor M2 (Homo sapiens), P08172 [Y177Q,T423H]; assay: as §5; procedure, shortened: as §4
T5 sequence (whole entry): T1 sequence (P08172 whole entry) with Y177Q, T423H

[10] = target: T6, Muscarinic acetylcholine receptor M5 (Homo sapiens) (UniProt P08912); assay: as §7; procedure, shortened: as §4
T6 sequence (whole entry): T2 sequence (P08912 whole entry)

[11] = target: T4, Muscarinic acetylcholine receptor M2 (Homo sapiens); assay: Antagonist activity at wild-type human muscarinic M2 receptor expressed in Flp-In-CHO cells assessed as inhibition of acetylcholine-induced effect at 0.01 to 100 uM by time-course assay
Procedure, shortened: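 Label-free dynamic mass redistribution (Epic reader) in Flp-In-CHO cells stably expressing hM2, seeded at 12500 cells/well and grown 20 h at 37 °C to confluence. Cells washed and rested 2 h at 28 °C in HBSS with 20 mM HEPES, pH 7.0. DMR signal induced by a maximally effective acetylcholine concentration, antagonist then added and response followed over time. Representative experiment, n = 4, repeated at least twice on separate days.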

[12] = system: T7, Muscarinic acetylcholine receptor M2 (Homo sapiens), P08172 [Y177Q]; assay: as §6; procedure, shortened: as §4
T7 sequence (whole entry): T1 sequence (P08172 whole entry) with Y177Q

[13] = target: T4, Muscarinic acetylcholine receptor M2 (Homo sapiens); assay: Antagonist activity at wild-type human muscarinic M2 receptor expressed in Flp-In-CHO cells assessed as inhibition of acetylcholine-induced effect at 100 uM in absence of atropine by time-course assay
[14] = target: T4, Muscarinic acetylcholine receptor M2 (Homo sapiens); assay: Antagonist activity at wild-type human muscarinic M2 receptor expressed in Flp-In-CHO cells assessed as inhibition of acetylcholine-induced effect at 0.1 to 100 uM by time-course assay
Procedure, shortened: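 DMR (label-free optical) in Flp-In-CHO cells stably expressing hM2, seeded 12500 cells/well, grown 20 h at 37 °C. Washed, rested 2 h at 28 °C in HBSS + 20 mM HEPES pH 7.0. Acetylcholine at maximally effective concentration, then antagonist; responses monitored 1 h. Representative experiment, n = 4, repeated at least twice on separate days.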

Chain of Muscarinic acetylcholine receptor M2 (Homo sapiens, UniProt P08172, T423H/Y177Q) (P08172 whole entry Y177Q/T423H): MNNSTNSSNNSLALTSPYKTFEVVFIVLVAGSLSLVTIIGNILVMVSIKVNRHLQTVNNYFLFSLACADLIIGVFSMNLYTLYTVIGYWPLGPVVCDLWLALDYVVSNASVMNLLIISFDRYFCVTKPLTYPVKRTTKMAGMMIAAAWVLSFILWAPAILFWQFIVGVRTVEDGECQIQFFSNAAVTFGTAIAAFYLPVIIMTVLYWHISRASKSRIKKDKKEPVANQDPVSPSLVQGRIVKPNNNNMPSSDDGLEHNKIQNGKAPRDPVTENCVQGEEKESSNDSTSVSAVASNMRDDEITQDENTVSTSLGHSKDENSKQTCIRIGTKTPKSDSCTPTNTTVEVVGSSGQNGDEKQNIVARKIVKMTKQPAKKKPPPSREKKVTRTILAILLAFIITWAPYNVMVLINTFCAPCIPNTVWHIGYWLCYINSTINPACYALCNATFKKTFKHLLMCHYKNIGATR
Chain of Muscarinic acetylcholine receptor M2 (Homo sapiens, UniProt P08172, W422A) (P08172 whole entry W422A): as the sequence (P08172 whole entry Y177Q/T423H) above, with Q177Y, W422A, H423T counted along it
Chain of Muscarinic acetylcholine receptor M2 (Homo sapiens, UniProt P08172, Y177Q) (P08172 whole entry Y177Q): as the sequence (P08172 whole entry Y177Q/T423H) above, with H423T counted along it
Chain of Muscarinic acetylcholine receptor M2 (Homo sapiens, UniProt P08172, Y104A) (P08172 whole entry Y104A): as the sequence (P08172 whole entry Y177Q/T423H) above, with Y104A, Q177Y, H423T counted along it

For `C[N+](C)(CCCCCC[N+]1(C)[C@@H]2C[C@H](OC(=O)[C@H](CO)c3ccccc3)C[C@H]1[C@@H]1O[C@@H]12)CCCN1C(=O)c2ccccc2C1=O` (stereo not given in full), the Ki [1] was 0.0501 µM, the Ki [2] was 0.00813 µM and the Ki [3] was 0.00708 µM. For the same compound, the Ki [4] was 0.00708 µM, the Ki [5] was 0.00692 µM and the Ki [6] was 0.017 µM.

Compound `C[N+](C)(C)CC#CCOC1=NOCC1` has a Ki [1] of 0.257 µM, a Ki [2] of 0.00251 µM and a Ki [3] of 0.00219 µM. It also gave a Ki [4] of 0.00871 µM, a Ki [5] of 0.01 µM and a Ki [6] of 0.12 µM.

Compound `C[N+](C)(CC#CCOC1=NOCC1)CCCCCC[N+](C)(C)CCCN1C(=O)c2ccccc2C1=O` has a Ki [1] of 0.204 µM, a Ki [2] of 0.0912 µM and a Ki [3] of 0.2 µM. The Ki [4] was 0.275 µM, the Ki [5] was 0.0759 µM and the Ki [6] was 30.2 µM.

With `C[N+](C)(CCCCCC[N+](C)(C)CCCN1C(=O)c2ccccc2C1=O)CCCN1C(=O)c2ccccc2C1=O` the pKA [7] was 6.59, the pKA [8] was 6.55 and the pKA [9] was 5.47. It also gave a pKA [10] of 4.37.

`C[N+](C)(C)CCCCCC[N+]1(C)[C@@H]2CC[C@@H]1CC(OC(=O)C(CO)c1ccccc1)C2` (relative stereo) showed a Ki [1] of 0.151 µM, a Ki [2] of 0.0162 µM and a Ki [3] of 0.0182 µM. It also gave a Ki [4] of 0.0186 µM, a Ki [5] of 0.055 µM and a Ki [6] of 0.0871 µM.

`CC(C)(CN1C(=O)c2cccc3cccc(c23)C1=O)C[N+](C)(C)CCCCCC[N+](C)(C)CCCN1C(=O)c2ccccc2C1=O` was tested, and the pKA [7] was 7.64, the inhibition [11] was “Active” and the pKA [8] was 7.7. The pKA [9] was 5.82, the pKA [12] was 6.23 and the pKA [10] was 5.05.

In the case of `CC(C)(CN1C(=O)c2cccc3cccc(c23)C1=O)C[N+](C)(C)CCCCCC[N+]1(C)[C@@H]2C[C@H](OC(=O)[C@H](CO)c3ccccc3)C[C@H]1[C@@H]1O[C@@H]12` (stereo not given in full), the Ki [1] is reported as 0.132 µM, the Ki [2] is reported as 0.00617 µM and the Ki [3] is reported as 0.00331 µM. It also gave a Ki [4] of 0.00891 µM, a Ki [5] of 0.00646 µM and a Ki [6] of 0.0055 µM.

Compound `CC(C)(CN1C(=O)c2cccc3cccc(c23)C1=O)C[N+](C)(C)CCCCCC[N+]1(C)[C@@H]2CC[C@@H]1CC(OC(=O)C(CO)c1ccccc1)C2` (relative stereo) has a Ki [1] of 0.0617 µM, a Ki [2] of 0.00282 µM and a Ki [3] of 0.00282 µM. The Ki [4] was 0.00851 µM, the inhibition [13] was “inactive” and the Ki [5] was 0.0214 µM. The Ki [6] was 0.0195 µM and the inhibition [14] was “Active”.

`CC(C)(CN1C(=O)c2cccc3cccc(c23)C1=O)C[N+](C)(C)CCCCCC[N+](C)(C)CC#CCOC1=NOCC1` gave a Ki [1] of 0.0145 µM, a Ki [2] of 0.0115 µM and a Ki [3] of 0.0269 µM. The Ki [5] was 0.0195 µM.

For `CN(C)CC#CCOC1=NOCC1`, the Ki [2] was 0.1 µM.

Compound `C[N+]1(C)[C@@H]2CC[C@@H]1CC(OC(=O)C(CO)c1ccccc1)C2` (stereo not given in full) has a Ki [1] of 0.011 µM and a Ki [2] of 0.00182 µM.

`C[N+](C)(C)CCCCCC[N+](C)(C)CC#CCOC1=NOCC1` showed a Ki [1] of 1.29 µM, a Ki [3] of 0.0646 µM and a Ki [4] of 0.0912 µM. For the same compound, the Ki [5] was 0.275 µM and the Ki [6] was 3.98 µM.

Compound `C[N+](C)(C)CCCCCC[N+]1(C)[C@@H]2C[C@H](OC(=O)[C@H](CO)c3ccccc3)C[C@H]1[C@@H]1O[C@@H]12` (stereo not given in full) has a Ki [1] of 0.309 µM, a Ki [2] of 0.0479 µM and a Ki [5] of 0.0407 µM. For the same compound, the Ki [6] was 0.0209 µM.

In the case of `CN1[C@@H]2CC[C@H]1CC(OC(=O)[C@H](CO)c1ccccc1)C2` (stereo not given in full), the inhibition [11] is reported as “Active”.
